ChEMBL document CHEMBL2346655, “Synthesis and in vitro biological evaluation of 2,6,9-trisubstituted purines targeting multiple cyclin-dependent kinases” (Eur J Med Chem, 2013)

Legend:
HCT-116 = assay: Cytotoxicity against human HCT116 cells assessed as reduction in number of viable cells after 72 hrs by fluorescence assay; type: functional, cell-based; details: HCT-116, 72 h
How it was run: (§1)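 Three-fold compound dilutions tested in triplicate on cultured cells for 72 h. Viable cells detected by adding Calcein AM and reading fluorescence at 485/538 nm (ex/em).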

[1] = molecular target: Cyclin-dependent kinase 5/CDK5 activator 1 (Homo sapiens, UniProt Q00535); assay: Inhibition of CDK5/P35 (unknown origin) using histone H1 as substrate; type: protein-complex assay
Sequence of Cyclin-dependent kinase 5/CDK5 activator 1 (Q00535 whole entry): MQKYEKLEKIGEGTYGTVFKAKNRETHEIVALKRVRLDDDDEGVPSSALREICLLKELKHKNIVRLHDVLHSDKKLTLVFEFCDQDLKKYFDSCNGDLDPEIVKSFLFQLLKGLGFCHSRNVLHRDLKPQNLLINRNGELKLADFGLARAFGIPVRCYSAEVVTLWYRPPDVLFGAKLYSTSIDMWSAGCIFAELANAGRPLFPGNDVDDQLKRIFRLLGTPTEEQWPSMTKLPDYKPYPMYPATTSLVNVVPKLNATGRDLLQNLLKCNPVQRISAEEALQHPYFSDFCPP
Sequence of Cyclin-dependent kinase 5/CDK5 activator 1 (Q15078 whole entry, further chain): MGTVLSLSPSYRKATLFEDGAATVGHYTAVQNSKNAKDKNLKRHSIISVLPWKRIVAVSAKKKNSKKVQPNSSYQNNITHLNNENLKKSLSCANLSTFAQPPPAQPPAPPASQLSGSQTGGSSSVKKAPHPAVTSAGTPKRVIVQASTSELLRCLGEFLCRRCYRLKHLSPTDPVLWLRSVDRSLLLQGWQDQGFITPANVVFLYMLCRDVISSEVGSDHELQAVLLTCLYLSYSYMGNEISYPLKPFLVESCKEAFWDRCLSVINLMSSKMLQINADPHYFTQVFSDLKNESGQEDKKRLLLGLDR

K562 = assay: Cytotoxicity against human K562 cells assessed as reduction in number of viable cells after 72 hrs by fluorescence assay; type: functional, cell-based; details: K562, 72 h; how it was run: as §1
CCRF-CEM = assay: Cytotoxicity against human CEM cells assessed as reduction in number of viable cells after 72 hrs by fluorescence assay; type: functional, cell-based; how it was run: as §1
CDK9/cyclin T1 = CDK9/cyclin T1 (Homo sapiens, UniProt P50750); assay: Inhibition of CDK9/CyclinT1 (unknown origin) using (YSPTSPS)2KK as substrate; type: protein-complex assay
Sequence of CDK9/cyclin T1 (O60563 whole entry): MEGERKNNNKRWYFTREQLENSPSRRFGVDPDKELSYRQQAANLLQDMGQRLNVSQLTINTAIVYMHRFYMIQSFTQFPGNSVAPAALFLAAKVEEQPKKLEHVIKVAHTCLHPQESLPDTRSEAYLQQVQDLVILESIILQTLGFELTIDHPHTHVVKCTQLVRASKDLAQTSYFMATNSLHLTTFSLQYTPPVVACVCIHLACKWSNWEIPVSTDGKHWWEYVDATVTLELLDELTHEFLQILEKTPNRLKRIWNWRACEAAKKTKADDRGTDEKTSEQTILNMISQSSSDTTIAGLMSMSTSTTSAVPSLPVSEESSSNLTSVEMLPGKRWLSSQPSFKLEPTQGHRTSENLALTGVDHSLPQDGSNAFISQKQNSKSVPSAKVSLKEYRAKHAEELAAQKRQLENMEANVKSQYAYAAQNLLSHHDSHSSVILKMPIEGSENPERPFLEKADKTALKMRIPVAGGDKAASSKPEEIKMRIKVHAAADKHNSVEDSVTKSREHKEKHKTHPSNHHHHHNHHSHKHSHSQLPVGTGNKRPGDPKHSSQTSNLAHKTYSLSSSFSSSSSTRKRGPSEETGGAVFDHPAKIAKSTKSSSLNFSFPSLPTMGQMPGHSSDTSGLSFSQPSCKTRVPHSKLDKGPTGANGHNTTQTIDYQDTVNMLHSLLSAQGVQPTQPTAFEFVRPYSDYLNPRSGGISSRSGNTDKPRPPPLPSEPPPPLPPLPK
Sequence of CDK9/cyclin T1 (P50750 whole entry): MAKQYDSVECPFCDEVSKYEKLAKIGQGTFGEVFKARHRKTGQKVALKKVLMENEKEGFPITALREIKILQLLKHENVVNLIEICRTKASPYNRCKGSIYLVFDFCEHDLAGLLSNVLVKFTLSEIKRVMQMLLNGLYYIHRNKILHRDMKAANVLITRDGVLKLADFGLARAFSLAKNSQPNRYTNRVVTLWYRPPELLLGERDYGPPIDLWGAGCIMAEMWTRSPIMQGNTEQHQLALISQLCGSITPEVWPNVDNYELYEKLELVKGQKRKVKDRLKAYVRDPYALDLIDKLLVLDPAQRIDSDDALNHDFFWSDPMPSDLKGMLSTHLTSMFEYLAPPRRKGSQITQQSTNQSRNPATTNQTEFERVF
How it was run: (§2)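 Buffer was 60 mM HEPES-NaOH pH 7.5, 3 mM MgCl2, 3 mM MnCl2, vanadate, DTT and PEG. Reactions were stopped with H3PO4 and spotted on P-81 paper, which was then washed. Radioactivity was imaged; IC50 taken from dose–response curves.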

G-361 = assay: Cytotoxicity against human G361 cells assessed as reduction in number of viable cells after 72 hrs by fluorescence assay; type: functional, cell-based; details: G-361, 72 h; how it was run: as §1
[2] = molecular target: Cyclin-dependent kinase 2/cyclin E1 (Homo sapiens, UniProt P24941); assay: Inhibition of CDK2/Cyclin E (unknown origin) expressed in Sf9 cells using histone H1 as substrate
MCF7 = assay: Cytotoxicity against human MCF7 cells assessed as reduction in number of viable cells after 72 hrs by fluorescence assay; type: functional, cell-based; details: MCF7, 72 h; how it was run: as §1
HOS = assay: Cytotoxicity against human HOS cells assessed as reduction in number of viable cells after 72 hrs by fluorescence assay; type: functional, cell-based; how it was run: as §1
[3] = molecular target: Cyclin-dependent kinase 7/ cyclin H (Homo sapiens, UniProt P50613); assay: Inhibition of CDK7/CyclinH/MAT1 (unknown origin) using (YSPTSPS)2KK as substrate; type: protein-complex assay; how it was run: as §2
Sequence of Cyclin-dependent kinase 7/ cyclin H (P51946 whole entry): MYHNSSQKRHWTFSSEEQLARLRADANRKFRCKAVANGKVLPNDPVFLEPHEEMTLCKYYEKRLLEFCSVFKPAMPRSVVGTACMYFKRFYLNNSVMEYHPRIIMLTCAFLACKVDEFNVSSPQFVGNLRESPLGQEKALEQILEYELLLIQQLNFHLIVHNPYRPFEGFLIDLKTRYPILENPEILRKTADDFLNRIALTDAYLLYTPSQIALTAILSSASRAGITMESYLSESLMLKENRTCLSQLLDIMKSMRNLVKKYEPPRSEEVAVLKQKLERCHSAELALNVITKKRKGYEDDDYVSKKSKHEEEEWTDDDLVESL
Sequence of Cyclin-dependent kinase 7/ cyclin H (P50613 whole entry): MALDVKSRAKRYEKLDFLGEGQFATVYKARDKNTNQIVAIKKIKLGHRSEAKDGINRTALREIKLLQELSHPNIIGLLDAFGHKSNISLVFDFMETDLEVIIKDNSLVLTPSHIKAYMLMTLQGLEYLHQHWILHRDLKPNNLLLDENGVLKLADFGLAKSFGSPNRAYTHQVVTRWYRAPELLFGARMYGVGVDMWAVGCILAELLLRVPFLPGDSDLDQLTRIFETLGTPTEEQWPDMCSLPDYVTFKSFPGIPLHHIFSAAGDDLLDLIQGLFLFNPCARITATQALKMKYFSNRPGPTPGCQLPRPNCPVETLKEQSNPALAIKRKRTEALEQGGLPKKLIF

Compound	IC50 [1]	IC50 (CDK9/cyclin T1)	IC50 [2]	IC50 [3]	IC50 (HCT-116)	IC50 (K562)	IC50 (CCRF-CEM)	IC50 (G-361)	IC50 (MCF7)	IC50 (HOS)
CC(C)n1cnc2c(NCc3ccccc3N)nc(NCCC(C)(C)O)nc21	> 5 µM	> 5 µM	0.79 µM		100 µM	100 µM	100 µM	100 µM	100 µM	100 µM
CC(C)n1cnc2c(NCc3cc(Cl)ccc3O)nc(NC3CCC(O)CC3)nc21 (centres undefined)	0.55 µM	0.91 µM	0.061 µM	0.54 µM	13.2 µM	2.4 µM	3.2 µM	8.2 µM	2.6 µM	6.4 µM
CC(C)[C@H](Nc1nc(NCc2ccccc2N)c2ncn(C(C)C)c2n1)C(C)(C)O	0.675 µM	0.845 µM	0.07 µM	0.29 µM	11.8 µM	39.8 µM	13.1 µM	18.7 µM	12.8 µM	42.7 µM
CC(C)n1cnc2c(NCc3cc(Cl)ccc3O)nc(NCC(C)(C)O)nc21	0.069 µM		0.019 µM	0.435 µM	4 µM	5.1 µM	3.9 µM	4.3 µM	2.7 µM	4.4 µM
CC[C@H](CO)Nc1nc(NCc2ccccc2)c2ncn(C(C)C)c2n1 [SELICICLIB]					14.4 µM	45.5 µM	16.3 µM	22.4 µM	12.3 µM	24.3 µM
CC(C)n1cnc2c(NCc3ccc(O)cc3)nc(N3CCNCC3)nc21			0.34 µM		9.3 µM	9.3 µM	13.4 µM	12.4 µM	4.1 µM	6.5 µM
CC(C)n1cnc2c(NCc3ccccc3N)nc(NCC(C)(C)O)nc21	0.74 µM	1.24 µM	0.02 µM	1.2 µM	12.9 µM	34 µM	12.6 µM	12.6 µM	13.5 µM	16.9 µM
COc1ccc(CNc2nc(N3CCN(C)CC3)nc3c2ncn3C(C)C)cc1			0.89 µM		13.4 µM	11.9 µM	13.1 µM	13.9 µM	12 µM	11.2 µM
CC[C@H](CO)Nc1nc(NCc2ccc(N)cc2)c2ncn(C(C)C)c2n1					23.8 µM	71.5 µM	22.6 µM	26 µM	18.1 µM	29.4 µM
COc1ccc(CNc2nc(N3CCNCC3)nc3c2ncn3C(C)C)cc1			0.89 µM		11.5 µM	5.3 µM	10.8 µM	10.1 µM	3.53 µM	5.1 µM
CC(C)n1cnc2c(NCc3cc(Cl)ccc3O)nc(NC3CCC(N)CC3)nc21 (centres undefined)	0.125 µM	0.039 µM	0.025 µM	0.16 µM	2.4 µM	2.4 µM	3.3 µM	2.4 µM	1.8 µM	2.2 µM

More lines, main results first:

IC50 [1]	IC50 (CDK9/cyclin T1)	IC50 [2]	IC50 [3]	Compound	IC50 (HCT-116)	IC50 (K562)	IC50 (CCRF-CEM)	IC50 (G-361)	IC50 (MCF7)	IC50 (HOS)
2.36 µM	3.13 µM	0.22 µM		CC(C)CNc1nc(NCc2ccccc2O)c2ncn(C(C)C)c2n1	22.2 µM	10.8 µM	13.6 µM	15.7 µM	14.1 µM	23.9 µM
		0.06 µM		CC[C@H](CO)Nc1nc(NCc2cccc(OC)c2O)c2ncn(C(C)C)c2n1	12.3 µM	54.8 µM	16.6 µM	22 µM	12.6 µM	14.8 µM
0.067 µM	0.1 µM	0.0118 µM	0.18 µM	CC[C@@H](Nc1nc(NCc2cc(F)ccc2O)c2ncn(C(C)C)c2n1)C(C)O (mixture of isomers)	1.8 µM	2.9 µM	1.6 µM	1.9 µM	1.8 µM	2.4 µM
		0.0243 µM		CC(C)n1cnc2c(NCc3cc(Cl)ccc3O)nc(N[C@@H](C)C(C)(C)O)nc21	1.8 µM	2 µM	2.5 µM	1.2 µM	1.4 µM	1.8 µM
0.24 µM	0.106 µM	0.019 µM		CC[C@H](CO)Nc1nc(NCc2cc(F)ccc2O)c2ncn(C(C)C)c2n1	4.8 µM	4.1 µM	3.9 µM	6.5 µM	3.6 µM	4.5 µM
4.49 µM	> 5 µM	0.26 µM		CC(C)n1cnc2c(NCc3ccccc3O)nc(NCCC(C)(C)O)nc21	64.1 µM	47.3 µM	34.6 µM	52.2 µM	65.9 µM	45.5 µM
0.15 µM	0.285 µM	0.0094 µM		CC[C@H](CO)Nc1nc(NCc2cc(Cl)ccc2O)c2ncn(C(C)C)c2n1	5.4 µM	3.2 µM	3.7 µM	4.3 µM	4.6 µM	5 µM
		0.031 µM		CC[C@H](CO)Nc1nc(NCc2cccc(OC)c2OC)c2ncn(C(C)C)c2n1	29.5 µM	40.1 µM	38 µM	46.6 µM	21 µM	67.5 µM
		0.059 µM		CC[C@@H](CO)Nc1nc(NCc2cccc(OC)c2O)c2ncn(C(C)C)c2n1	8.7 µM	15.4 µM	10.7 µM	7.8 µM	5.3 µM	5.9 µM
		0.63 µM		COc1cccc(CNc2nc(N3CCNCC3)nc3c2ncn3C(C)C)c1O	22.5 µM	14.2 µM	27.5 µM	18.9 µM	8.3 µM	30.6 µM
	0.815 µM			CC[C@H](CO)Nc1nc(NCc2ccccc2O)c2ncn(C(C)C)c2n1 [OLOMOUCINE II]	4.1 µM	23 µM	7.4 µM	9.2 µM	9.1 µM	10.6 µM
